Here are results for four molecules from ChEMBL document CHEMBL1126740, “(S)- and (R)-8-(di-n-propylamino)-6,7,8,9-tetrahydro-3H-benz[e]indole-1-carbaldehyde: a new class of orally active 5-HT1A-receptor agonists” (J Med Chem, 1993).

Molecules are shown by their SMILES. Calls of active or inactive are those of the source. The calls are words filed in the database; no cut-off is given here.

The term ED50 denotes the dose that gives a 50% effect, or the effect in half of the subjects. Usually Ki stands for the equilibrium dissociation constant of an inhibitor or competing ligand from its target. The low end stands for a stronger hold on the target, the high end for a looser hold on the target.

The species entered for experiment [1] is Rattus norvegicus. In words: Compound was tested for 5HT, Dopamine agonist mediated response in reserpine pretreated rats; mix DA, 5-HT syndrome. The class given is functional, organism-based. In outline:
(§1)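 Male Sprague-Dawley rats (200–300 g) were given reserpine 5 mg/kg sc 18 h before testing, then the test drug sc in the neck (n = 4). Motor activity was recorded by photocells for 30 min, with gross behaviour observed throughout. 5-HT syndrome: flat body posture, extended limbs, reciprocal forepaw treading. DA response: locomotion and stereotypies.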

Experiment [2] deals with Rattus norvegicus. In words: In vivo evaluation for DOPA accumulation in the corpus striatum in male rats (sc). The experiment is classed as functional. The method, boiled down:
(§2)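 Male Sprague-Dawley rats were pretreated with reserpine 5 mg/kg sc 18 h before dosing. DOPA and 5-HTP in limbic system, striatum and hemispheres were measured by HPLC with electrochemical detection. Dose-response curves used 4–6 dose levels (n = 4) for each region; ED50 was estimated graphically. Partial responses are given as the maximal % reduction at the highest dose tested.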

The test system of experiment [3] is Rattus norvegicus. As to the kind of experiment: In vivo evaluation for 5-HTP accumulation in the hemispheres in male rats (sc). The class given is functional. The method, boiled down:
as §2

The test system of experiment [4] is Rattus norvegicus. As to the kind of experiment: In vivo evaluation for 5-HTP accumulation in the limbic system in male rats (sc). The experiment is classed as functional. In outline: as §2
Experiment [5] deals with Rattus norvegicus. As to the kind of experiment: In vivo evaluation for 5-HTP accumulation in the corpus striatum in male rats (sc). The experiment is classed as functional. The method, boiled down:
as §2

Experiment [6] deals with Rattus norvegicus. As to the kind of experiment: Maximal reduction in percent (Partial response) of DOPA accumulation rat lhemispheres at highest test dose of 2.0 uM/Kg (sc). The class given is functional. The method, boiled down:
as §2

In experiment [7] the test system is Rattus norvegicus. As to the kind of experiment: In vivo evaluation for DOPA accumulation in the limbic system in male rats (sc). The class given is functional. The method, boiled down:
as §2

In experiment [8] the test system is Rattus norvegicus. As to the kind of experiment: In vivo evaluation for DOPA accumulation in the hemispheres in male rats (sc). The class given is functional. In outline: as §2
The species entered for experiment [9] is Rattus norvegicus. As to the kind of experiment: Compound was tested for 5HT, Dopamine agonist mediated response in reserpine pretreated rats; no change. The experiment is classed as functional, organism-based. In outline:
as §1

The subject of experiment [10] is Rattus norvegicus. In words: Maximal reduction in percent (Partial response) of DOPA accumulation rat limbic system at highest test dose of 3.1 uM/Kg (sc). The class given is functional.
For experiment [11], the system named is Rattus norvegicus. In words: Maximal reduction in percent (Partial response) of DOPA accumulation rat corpus striatum at highest test dose of 3.1 uM/Kg (sc). The class given is functional. In outline: as §2
The target in experiment [12] is T1, D(2) dopamine receptor (Rattus norvegicus, UniProt P61169). As to the kind of experiment: Displacement of [3H]spiperone from dopamine receptor D2. The method, boiled down: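 Rat striatal membranes in 50 mM potassium phosphate buffer (3 mg original tissue) incubated with 0.5 nM [3H]spiperone for 10 min at 37 °C. Nonspecific binding was defined with 10 μM 6,7-ADTN. Ki was calculated by Cheng–Prusoff; triplicates, 3–7 experiments.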
T1 sequence (P61169 whole entry): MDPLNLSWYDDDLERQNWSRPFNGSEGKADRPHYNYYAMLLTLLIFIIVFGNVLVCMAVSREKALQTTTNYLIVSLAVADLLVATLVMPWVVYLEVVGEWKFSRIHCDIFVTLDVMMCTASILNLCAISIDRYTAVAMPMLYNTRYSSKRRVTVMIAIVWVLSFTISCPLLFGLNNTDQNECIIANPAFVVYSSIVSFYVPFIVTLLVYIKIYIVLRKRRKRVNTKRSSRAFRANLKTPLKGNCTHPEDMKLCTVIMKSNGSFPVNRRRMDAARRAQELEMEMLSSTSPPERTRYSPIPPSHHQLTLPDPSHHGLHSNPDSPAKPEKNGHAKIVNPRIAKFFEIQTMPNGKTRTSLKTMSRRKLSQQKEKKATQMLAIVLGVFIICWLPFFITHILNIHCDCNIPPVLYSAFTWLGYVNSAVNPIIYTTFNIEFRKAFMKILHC
(In general: Loss of bound radioactivity is the signal in a displacement assay; it reports binding, not function.)

Experiment [13] deals with Rattus norvegicus. In words: In vivo evaluation for DOPA accumulation in the hemispheres in male rats at highest dose tested; inactive. The class given is functional, organism-based. The method, boiled down: as §2
For experiment [14], the system named is Rattus norvegicus. As to the kind of experiment: In vivo evaluation for DOPA accumulation in the hemispheres in male rats at highest test dose of 12.5 uM/Kg (sc); inactive. The class given is functional, organism-based. In outline:
as §2

Experiment [15] concerns the target T1, D(2) dopamine receptor. As to the kind of experiment: In vitro binding affinity against dopamine receptor D2 using [3H]-Raclopride as radioligand in CHO cells (sc). The experiment is classed as cell-based.
The species entered for experiment [16] is Rattus norvegicus. In words: Compound was tested for 5-HT behavioral response in reserpine pretreated rats; +5HT syndrome. The class given is functional, organism-based. The method, boiled down:
as §1

Take `CN(C)[C@@H]1CCc2ccc3[nH]ccc3c2C1`: the Behavioral response result in the experiment listed under Rattus norvegicus [1] is “Active”. Besides, the median effective dose (ED50) in the experiment with Rattus norvegicus [2] stood at 0.4 µmol/kg; in the experiment on Rattus norvegicus [3], 0.4 µmol/kg; with Rattus norvegicus [4], 0.4 µmol/kg; with Rattus norvegicus [5], 0.1 µmol/kg; with Rattus norvegicus [7], 0.3 µmol/kg. Besides, the Reduction in the experiment on Rattus norvegicus [6] is 30%.
As for `CN(C)[C@H]1CCc2ccc3[nH]ccc3c2C1`, the ED50 stood at 13 µmol/kg in the experiment on Rattus norvegicus [8]; 8 µmol/kg in the experiment with Rattus norvegicus [2]; 2.7 µmol/kg with Rattus norvegicus [3]; 3.9 µmol/kg with Rattus norvegicus [4]; 3.9 µmol/kg in the experiment on Rattus norvegicus [5]; 4.2 µmol/kg in the experiment on Rattus norvegicus [7]. The Behavioral response result in the experiment filed under Rattus norvegicus [9] was “inactive”.
On to `CCCN(CCC)[C@H]1CCc2ccc3[nH]ccc3c2C1`, for which the Behavioral response result in the experiment listed under Rattus norvegicus [1] is “Active”. For the same molecule, the 50% effective dose (ED50) with Rattus norvegicus [3] is 0.2 µmol/kg; in the experiment with Rattus norvegicus [4] it was 0.16 µmol/kg; in the experiment on Rattus norvegicus [5] it was 0.3 µmol/kg. Besides, the Reduction with Rattus norvegicus [10] was found to be 31%; with Rattus norvegicus [11], 37%. On D(2) dopamine receptor [12], this molecule gave an inhibition constant Ki of 146 nM. The ED50 result in the experiment on Rattus norvegicus [13] is “inactive”.
As to `CCCN(CCC)C1CCc2ccc3[nH]cc(C=O)c3c2C1` (racemic), the ED50 result in the experiment with Rattus norvegicus [14] was “inactive”. The ED50 in the experiment on Rattus norvegicus [2] stood at 1.8 µmol/kg; with Rattus norvegicus [3], 0.067 µmol/kg; with Rattus norvegicus [4], 0.06 µmol/kg; in the experiment on Rattus norvegicus [5] it was 0.054 µmol/kg; in the experiment with Rattus norvegicus [7], 0.47 µmol/kg. The Ki came out at 40 nM on D(2) dopamine receptor [15] and 120 nM on D(2) dopamine receptor [12]. Besides, the Behavioral response entry in the experiment filed under Rattus norvegicus [16] was “Active”.
